# Assay results published in ChEMBL document CHEMBL1140196, “Synthesis and biological activities of some new fluorinated coumarins and 1-aza coumarins” (Eur J Med Chem, 2008).
# Legend:
# Escherichia coli [1] = test: Antibacterial activity against Escherichia coli at 100 ug/mL after 48 hrs by cup-plate method; assay type: functional
# Escherichia coli [2] = test: Antibacterial activity against Escherichia coli at 50 ug/mL after 48 hrs by cup-plate method; assay type: functional
# Escherichia coli [3] = test: Antibacterial activity against Escherichia coli at 25 ug/mL after 48 hrs by cup-plate method; assay type: functional; details: for zone of inhibition at 25 µg/mL: read-out: IZ
# Bacillus [4] = test: Antibacterial activity against […] at 100 ug/mL after 48 hrs by cup-plate method; assay type: functional
# Bacillus [5] = test: Antibacterial activity against […] at 50 ug/mL after 48 hrs by cup-plate method; assay type: functional
# Bacillus [6] = test: Antibacterial activity against […] at 25 ug/mL after 48 hrs by cup-plate method; assay type: functional; details: for zone of inhibition at 25 µg/mL: read-out: IZ
# Aspergillus niger [7] = test: Antifungal activity against Aspergillus niger at 100 ug/mL after 48 hrs by cup-plate method; assay type: functional
# Aspergillus niger [8] = test: Antifungal activity against Aspergillus niger at 50 ug/mL after 48 hrs by cup-plate method; assay type: functional
# Aspergillus niger [9] = test: Antifungal activity against Aspergillus niger at 25 ug/mL after 48 hrs by cup-plate method; assay type: functional; details: for zone of inhibition at 25 µg/mL: read-out: IZ
# Macrophomina phaseolina [10] = test: Antifungal activity against Rhizoctonia bataticola at 100 ug/mL after 48 hrs by cup-plate method; assay type: functional
# Macrophomina phaseolina [11] = test: Antifungal activity against Rhizoctonia bataticola at 50 ug/mL after 48 hrs by cup-plate method; assay type: functional
# Macrophomina phaseolina [12] = test: Antifungal activity against Rhizoctonia bataticola at 25 ug/mL after 48 hrs by cup-plate method; assay type: functional
# [13] = Acute toxicity in ip dosed albino mouse after 24 hrs; assay type: organism-based; details: in vivo
# Procedure, shortened: (§1)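 Groups of six albino mice (20–25 g), fasted overnight, dosed once orally or intraperitoneally at 100 to 1000 mg kg^-1 body weight. Observed for 24 h for mortality and signs of acute toxicity (altered motor activity, tremors, convulsion, sedation, lacrimation). LD50 cut-off set at the highest dose tested, 1000 mg kg^-1.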
# [14] = Acute toxicity in po dosed albino mouse after 24 hrs; assay type: organism-based; details: in vivo; procedure, shortened: as §1
# Rattus norvegicus [15] = test: Gastrointestinal toxicity in Wistar rat assessed as ulcerogenic effect at 400 mg/kg, po administered twice at 2 hrs interval after 4 hrs; assay type: organism-based; set-up: dose 400 mg/kg, route oral; details: in vivo
# Procedure, shortened: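 Male Wistar rats fasted 36 h, then given 400 mg/kg orally twice, 2 h apart. Animals killed 4 h later and the stomach examined for lesions; ulcer index recorded.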
# Mus musculus = test: Analgesic activity in albino mouse assessed as inhibition of acetic acid-induced writhing at 10 mg/kg, po; assay type: functional
# Procedure, shortened: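 Acetic acid writhing test: 0.6% acetic acid at 0.1 ml/10 g given intraperitoneally to albino mice of both sexes (18–22 g). Compounds given orally at 10 mg/kg as a suspension in 5% carboxymethyl cellulose. Indomethacin 10 mg/kg was the reference under the same conditions.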
# Rattus norvegicus [16] = test: Antiinflammatory activity in Wistar rat assessed as inhibition of formalin-induced paw oedema volume at 100 mg/kg, po administered 30 mins before formalin challenge after 1 hr relative to control; assay type: functional
# Procedure, shortened: (§2)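 Oral dosing at 100 mg/kg as a 2% CMC suspension, 30 min before injecting 3.5% formalin into the paw. Groups of six Wistar rats of either sex. Paw volume read by mercury-displacement plethysmograph at 0 h (right after formalin) and at 1, 2, 3, 4 and 5 h. Percent inhibition versus plain 2% CMC controls; SEM reported.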
# Rattus norvegicus [17] = test: Antiinflammatory activity in Wistar rat assessed as inhibition of formalin-induced paw oedema volume at 100 mg/kg, po administered 30 mins before formalin challenge after 2 hrs relative to control; assay type: functional; procedure, shortened: as §2
# Rattus norvegicus [18] = test: Antiinflammatory activity in Wistar rat assessed as inhibition of formalin-induced paw oedema volume at 100 mg/kg, po administered 30 mins before formalin challenge after 3 hrs relative to control; assay type: functional; procedure, shortened: as §2
# Rattus norvegicus [19] = test: Antiinflammatory activity in Wistar rat assessed as inhibition of formalin-induced paw oedema volume at 100 mg/kg, po administered 30 mins before formalin challenge after 4 hrs relative to control; assay type: functional; procedure, shortened: as §2
# Rattus norvegicus [20] = test: Antiinflammatory activity in Wistar rat assessed as inhibition of formalin-induced paw oedema volume at 100 mg/kg, po administered 30 mins before formalin challenge after 5 hrs relative to control; assay type: functional; procedure, shortened: as §2
# Rattus norvegicus [21] = test: Gastrointestinal toxicity in Wistar rat assessed as ulcerogenic effect at 10 mg/kg, po administered twice at 2 hrs interval after 4 hrs; assay type: organism-based; set-up: dose 10 mg/kg, route oral; details: in vivo
# Procedure, shortened: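 Male Wistar rats fasted 36 h, then given indomethacin suspended in 1% CMC orally at 2 × 10 mg/kg, 2 h apart. Animals killed after 4 h and the stomach examined for lesions; ulcer index recorded.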
# Rattus norvegicus [22] = test: Antiinflammatory activity in Wistar rat assessed as inhibition of formalin-induced paw oedema volume at 10 mg/kg, po administered 30 mins before formalin challenge after 1 hr relative to control; assay type: functional
# Procedure, shortened: (§3)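 Reference arm of the formalin paw-oedema test: oral dose of 10 mg/kg, 30 min before 3.5% formalin, in groups of six Wistar rats of either sex. Paw volume read by mercury-displacement plethysmograph at 0 to 5 h. Percent inhibition versus 2% CMC vehicle controls.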
# Rattus norvegicus [23] = test: Antiinflammatory activity in Wistar rat assessed as inhibition of formalin-induced paw oedema volume at 10 mg/kg, po administered 30 mins before formalin challenge after 2 hrs relative to control; assay type: functional; procedure, shortened: as §3
# Rattus norvegicus [24] = test: Antiinflammatory activity in Wistar rat assessed as inhibition of formalin-induced paw oedema volume at 10 mg/kg, po administered 30 mins before formalin challenge after 3 hrs relative to control; assay type: functional; procedure, shortened: as §3
# Rattus norvegicus [25] = test: Antiinflammatory activity in Wistar rat assessed as inhibition of formalin-induced paw oedema volume at 10 mg/kg, po administered 30 mins before formalin challenge after 4 hrs relative to control; assay type: functional; procedure, shortened: as §3
# Rattus norvegicus [26] = test: Antiinflammatory activity in Wistar rat assessed as inhibition of formalin-induced paw oedema volume at 10 mg/kg, po administered 30 mins before formalin challenge after 5 hrs relative to control; assay type: functional; procedure, shortened: as §3
smiles,measurement,setting,value
O=c1cc(CNc2ccc(F)cc2)c2cc(Cl)ccc2[nH]1,inhibition at 100 µg/mL,Escherichia coli [1],70%
same,inhibition at 50 µg/mL,Escherichia coli [2],50%
same,inhibition at 25 µg/mL,Escherichia coli [3],26%
same,zone of inhibition at 25 µg/mL,Escherichia coli [3],60 mm
same,inhibition at 100 µg/mL,Bacillus [4],76%
same,inhibition at 50 µg/mL,Bacillus [5],41%
same,inhibition at 25 µg/mL,Bacillus [6],22%
same,zone of inhibition at 25 µg/mL,Bacillus [6],52 mm
same,inhibition at 100 µg/mL,Aspergillus niger [7],77%
same,inhibition at 50 µg/mL,Aspergillus niger [8],47%
same,inhibition at 25 µg/mL,Aspergillus niger [9],35%
same,zone of inhibition at 25 µg/mL,Aspergillus niger [9],70 mm
same,inhibition at 100 µg/mL,Macrophomina phaseolina [10],75%
same,inhibition at 50 µg/mL,Macrophomina phaseolina [11],56%
same,inhibition at 25 µg/mL,Macrophomina phaseolina [12],44%
same,LD50 at 24 h,[13],> 700 mg/kg
same,LD50 at 24 h,[14],> 1000 mg/kg
same,UI,Rattus norvegicus [15],58.57
same,inhibition in vivo at 10 mg/kg,Mus musculus,7.99%
same,inhibition in vivo at 100 mg/kg,Rattus norvegicus [16],9%
same,inhibition in vivo at 100 mg/kg,Rattus norvegicus [17],12%
same,inhibition in vivo at 100 mg/kg,Rattus norvegicus [18],46%
same,inhibition in vivo at 100 mg/kg,Rattus norvegicus [19],59%
same,inhibition in vivo at 100 mg/kg,Rattus norvegicus [20],77%
COc1ccc2c(c1)c(CC(=O)O)c(C)n2C(=O)c1ccc(Cl)cc1 [INDOMETHACIN],LD50 at 24 h,[13],15 mg/kg
same,LD50 at 24 h,[14],25 mg/kg
same,UI,Rattus norvegicus [21],185.14
same,inhibition in vivo at 10 mg/kg,Mus musculus,46.2%
same,inhibition in vivo at 10 mg/kg,Rattus norvegicus [22],35%
same,inhibition in vivo at 10 mg/kg,Rattus norvegicus [23],43%
same,inhibition in vivo at 10 mg/kg,Rattus norvegicus [24],75%
same,inhibition in vivo at 10 mg/kg,Rattus norvegicus [25],76%
same,inhibition in vivo at 10 mg/kg,Rattus norvegicus [26],85%
Cc1ccc2c(CNc3ccc(F)cc3)cc(=O)oc2c1,inhibition at 100 µg/mL,Escherichia coli [1],73%
same,inhibition at 50 µg/mL,Escherichia coli [2],46%
same,inhibition at 25 µg/mL,Escherichia coli [3],27%
same,zone of inhibition at 25 µg/mL,Escherichia coli [3],58 mm
same,inhibition at 100 µg/mL,Bacillus [4],74%
same,inhibition at 50 µg/mL,Bacillus [5],55%
same,inhibition at 25 µg/mL,Bacillus [6],28%
same,zone of inhibition at 25 µg/mL,Bacillus [6],60 mm
same,inhibition at 100 µg/mL,Aspergillus niger [7],67%
same,inhibition at 50 µg/mL,Aspergillus niger [8],33%
same,inhibition at 25 µg/mL,Aspergillus niger [9],14%
same,zone of inhibition at 25 µg/mL,Aspergillus niger [9],40 mm
same,inhibition at 100 µg/mL,Macrophomina phaseolina [10],70%
same,inhibition at 50 µg/mL,Macrophomina phaseolina [11],49%
same,inhibition at 25 µg/mL,Macrophomina phaseolina [12],26%
same,LD50 at 24 h,[13],> 800 mg/kg
same,LD50 at 24 h,[14],> 1000 mg/kg
same,UI,Rattus norvegicus [15],64.93
same,inhibition in vivo at 10 mg/kg,Mus musculus,3.96%
same,inhibition in vivo at 100 mg/kg,Rattus norvegicus [16],62%
same,inhibition in vivo at 100 mg/kg,Rattus norvegicus [17],37%
same,inhibition in vivo at 100 mg/kg,Rattus norvegicus [18],54%
same,inhibition in vivo at 100 mg/kg,Rattus norvegicus [19],67%
same,inhibition in vivo at 100 mg/kg,Rattus norvegicus [20],83%
O=c1cc(CNc2ccc(F)cc2)c2ccc(Cl)cc2[nH]1,inhibition at 100 µg/mL,Escherichia coli [1],73%
same,inhibition at 50 µg/mL,Escherichia coli [2],54%
same,inhibition at 25 µg/mL,Escherichia coli [3],32%
same,zone of inhibition at 25 µg/mL,Escherichia coli [3],68 mm
same,inhibition at 100 µg/mL,Bacillus [4],78%
same,inhibition at 50 µg/mL,Bacillus [5],44%
same,inhibition at 25 µg/mL,Bacillus [6],27%
same,zone of inhibition at 25 µg/mL,Bacillus [6],58 mm
same,inhibition at 100 µg/mL,Aspergillus niger [7],80%
same,inhibition at 50 µg/mL,Aspergillus niger [8],52%
same,inhibition at 25 µg/mL,Aspergillus niger [9],41%
same,zone of inhibition at 25 µg/mL,Aspergillus niger [9],78 mm
same,inhibition at 100 µg/mL,Macrophomina phaseolina [10],79%
same,inhibition at 50 µg/mL,Macrophomina phaseolina [11],62%
same,inhibition at 25 µg/mL,Macrophomina phaseolina [12],48%
same,LD50 at 24 h,[13],> 700 mg/kg
same,LD50 at 24 h,[14],> 1000 mg/kg
same,UI,Rattus norvegicus [15],61.42
same,inhibition in vivo at 10 mg/kg,Mus musculus,28.6%
same,inhibition in vivo at 100 mg/kg,Rattus norvegicus [16],4%
same,inhibition in vivo at 100 mg/kg,Rattus norvegicus [17],4%
same,inhibition in vivo at 100 mg/kg,Rattus norvegicus [18],42%
same,inhibition in vivo at 100 mg/kg,Rattus norvegicus [19],57%
same,inhibition in vivo at 100 mg/kg,Rattus norvegicus [20],77%
O=c1cc(COc2ccc(F)cc2)c2cc(Cl)ccc2o1,inhibition at 100 µg/mL,Escherichia coli [1],94%
same,inhibition at 50 µg/mL,Escherichia coli [2],60%
same,inhibition at 25 µg/mL,Escherichia coli [3],51%
same,zone of inhibition at 25 µg/mL,Escherichia coli [3],92 mm
same,inhibition at 100 µg/mL,Bacillus [4],97%
same,inhibition at 50 µg/mL,Bacillus [5],71%
same,inhibition at 25 µg/mL,Bacillus [6],64%
same,inhibition at 100 µg/mL,Aspergillus niger [7],89%
same,inhibition at 50 µg/mL,Aspergillus niger [8],71%
same,inhibition at 25 µg/mL,Aspergillus niger [9],61%
same,inhibition at 100 µg/mL,Macrophomina phaseolina [10],89%
same,inhibition at 50 µg/mL,Macrophomina phaseolina [11],74%
same,inhibition at 25 µg/mL,Macrophomina phaseolina [12],65%
same,LD50 at 24 h,[13],> 700 mg/kg
same,LD50 at 24 h,[14],> 1000 mg/kg
same,UI,Rattus norvegicus [15],66.66
same,inhibition in vivo at 10 mg/kg,Mus musculus,56.2%
same,inhibition in vivo at 100 mg/kg,Rattus norvegicus [16],39%
same,inhibition in vivo at 100 mg/kg,Rattus norvegicus [17],38%
same,inhibition in vivo at 100 mg/kg,Rattus norvegicus [18],58%
same,inhibition in vivo at 100 mg/kg,Rattus norvegicus [19],71%
same,inhibition in vivo at 100 mg/kg,Rattus norvegicus [20],80%
